Data published in PMC12495087 (ESMO Open, 2025).

Test: phase I study BOS172738-01: safety and tolerability
Assay type: in vivo, human
Conditions: for patients who discontinued study treatment due to AEs: interim cut-off
How it was run: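 Patients received at least one dose of oral drug given once daily in 28-day cycles. Part A escalated 10–150 mg, by accelerated titration (dose doubling) and then 3+3 Fibonacci steps; part B used 75 mg. AEs were graded by CTCAE v4.03 from first dose to 31 days after last dose. DLTs counted in cycle 1. Missing causality was scored as related and missing grade as grade 3.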

[1] = part A, all dose levels, n = 67
[2] = part B, RET gene-fusion NSCLC, 75 mg, n = 20
[3] = part B, RET gene-mutant MTC, 75 mg, n = 7

COc1cc2cc(-c3ccc(CC(=O)Nc4cc(C(C)(C)C(F)(F)F)no4)cn3)cnc2cc1OC [BOS172738]
TEAE related to BOS, any [1]: 61 (91) n (%)
TEAE related to BOS, grade ≥3 [1]: 39 (58) n (%)
patients who discontinued study treatment due to AEs (part A, % of 69 screened): 18 (26%) n (%)
Any TEAE (part B total, n = 50): 50 (100) n (%)
Any TEAE leading to BOS discontinuation (part B total, n = 50): 7 (14) n (%)
Any TEAE leading to BOS dose interruption (part B total, n = 50): 33 (66) n (%)
Any TEAE leading to BOS dose reduction (part B total, n = 50): 10 (20) n (%)
Any TEAE leading to study discontinuation (part B total, n = 50): 7 (14) n (%)
Any TEAE related to BOS leading to BOS discontinuation (part B total, n = 50): 2 (4) n (%)
Any TEAE related to BOS leading to study discontinuation (part B total, n = 50): 1 (2) n (%)
Any TEAE resulting in death (part B total, n = 50): 2 (4) n (%)
Any TEAE, grade ≥3 (part B total, n = 50): 41 (82) n (%)
Serious TEAEs related to BOS (part B total, n = 50): 2 (4) n (%)
Serious TEAEs, any (part B total, n = 50): 28 (56) n (%)
TEAE related to BOS, CTCAE grade ≥3: Anemia (part B total, n = 50): 3 (6) n (%)
TEAE related to BOS, CTCAE grade ≥3: Asthenia (part B total, n = 50): 0 n (%)
TEAE related to BOS, CTCAE grade ≥3: Blood creatinine phosphokinase increased (part B total, n = 50): 10 (20) n (%)
TEAE related to BOS, CTCAE grade ≥3: Diarrhea (part B total, n = 50): 0 n (%)
TEAE related to BOS, CTCAE grade ≥3: Hypophosphatemia (part B total, n = 50): 3 (6) n (%)
TEAE related to BOS, CTCAE grade ≥3: Lymphopenia (part B total, n = 50): 2 (4) n (%)
TEAE related to BOS, CTCAE grade ≥3: Muscular weakness (part B total, n = 50): 0 n (%)
TEAE related to BOS, CTCAE grade ≥3: Myositis (part B total, n = 50): 0 n (%)
TEAE related to BOS, CTCAE grade ≥3: Neutropenia (part B total, n = 50): 0 n (%)
TEAE related to BOS, CTCAE grade ≥3: Neutrophil count decreased (part B total, n = 50): 7 (14) n (%)
TEAE related to BOS, any (part B total, n = 50): 38 (76) n (%)
TEAE related to BOS, grade ≥3 (part B total, n = 50): 24 (48) n (%)
Any TEAE (part B, Other, 75 mg, n = 23): 23 (100) n (%)
Any TEAE leading to BOS discontinuation (part B, Other, 75 mg, n = 23): 5 (22) n (%)
Any TEAE leading to BOS dose interruption (part B, Other, 75 mg, n = 23): 11 (48) n (%)
Any TEAE leading to BOS dose reduction (part B, Other, 75 mg, n = 23): 4 (17) n (%)
Any TEAE leading to study discontinuation (part B, Other, 75 mg, n = 23): 3 (13) n (%)
Any TEAE related to BOS leading to BOS discontinuation (part B, Other, 75 mg, n = 23): 1 (4) n (%)
Any TEAE related to BOS leading to study discontinuation (part B, Other, 75 mg, n = 23): 0 n (%)
Any TEAE resulting in death (part B, Other, 75 mg, n = 23): 1 (4) n (%)
Any TEAE, grade ≥3 (part B, Other, 75 mg, n = 23): 16 (70) n (%)
Serious TEAEs related to BOS (part B, Other, 75 mg, n = 23): 1 (4) n (%)
Serious TEAEs, any (part B, Other, 75 mg, n = 23): 17 (74) n (%)
TEAE related to BOS, CTCAE grade ≥3: Anemia (part B, Other, 75 mg, n = 23): 1 (4) n (%)
TEAE related to BOS, CTCAE grade ≥3: Asthenia (part B, Other, 75 mg, n = 23): 0 n (%)
TEAE related to BOS, CTCAE grade ≥3: Blood creatinine phosphokinase increased (part B, Other, 75 mg, n = 23): 0 n (%)
TEAE related to BOS, CTCAE grade ≥3: Diarrhea (part B, Other, 75 mg, n = 23): 0 n (%)
TEAE related to BOS, CTCAE grade ≥3: Hypophosphatemia (part B, Other, 75 mg, n = 23): 1 (4) n (%)
TEAE related to BOS, CTCAE grade ≥3: Lymphopenia (part B, Other, 75 mg, n = 23): 1 (4) n (%)
TEAE related to BOS, CTCAE grade ≥3: Muscular weakness (part B, Other, 75 mg, n = 23): 0 n (%)
TEAE related to BOS, CTCAE grade ≥3: Myositis (part B, Other, 75 mg, n = 23): 0 n (%)
TEAE related to BOS, CTCAE grade ≥3: Neutropenia (part B, Other, 75 mg, n = 23): 0 n (%)
TEAE related to BOS, CTCAE grade ≥3: Neutrophil count decreased (part B, Other, 75 mg, n = 23): 1 (4) n (%)
TEAE related to BOS, any (part B, Other, 75 mg, n = 23): 11 (48) n (%)
TEAE related to BOS, grade ≥3 (part B, Other, 75 mg, n = 23): 4 (17) n (%)
Any TEAE [2]: 20 (100) n (%)
Any TEAE leading to BOS discontinuation [2]: 1 (5) n (%)
Any TEAE leading to BOS dose interruption [2]: 17 (85) n (%)
Any TEAE leading to BOS dose reduction [2]: 4 (20) n (%)
Any TEAE leading to study discontinuation [2]: 3 (15) n (%)
Any TEAE related to BOS leading to BOS discontinuation [2]: 0 n (%)
Any TEAE related to BOS leading to study discontinuation [2]: 0 n (%)
Any TEAE resulting in death [2]: 1 (5) n (%)
Any TEAE, grade ≥3 [2]: 19 (95) n (%)
Serious TEAEs related to BOS [2]: 1 (5) n (%)
Serious TEAEs, any [2]: 9 (45) n (%)
TEAE related to BOS, CTCAE grade ≥3: Anemia [2]: 2 (10) n (%)
TEAE related to BOS, CTCAE grade ≥3: Asthenia [2]: 0 n (%)
TEAE related to BOS, CTCAE grade ≥3: Blood creatinine phosphokinase increased [2]: 8 (40) n (%)
TEAE related to BOS, CTCAE grade ≥3: Diarrhea [2]: 0 n (%)
TEAE related to BOS, CTCAE grade ≥3: Hypophosphatemia [2]: 0 n (%)
TEAE related to BOS, CTCAE grade ≥3: Lymphopenia [2]: 1 (5) n (%)
TEAE related to BOS, CTCAE grade ≥3: Muscular weakness [2]: 0 n (%)
TEAE related to BOS, CTCAE grade ≥3: Myositis [2]: 0 n (%)
TEAE related to BOS, CTCAE grade ≥3: Neutropenia [2]: 0 n (%)
TEAE related to BOS, CTCAE grade ≥3: Neutrophil count decreased [2]: 5 (25) n (%)
TEAE related to BOS, any [2]: 20 (100) n (%)
TEAE related to BOS, grade ≥3 [2]: 14 (70) n (%)
Any TEAE [3]: 7 (100) n (%)
Any TEAE leading to BOS discontinuation [3]: 1 (14) n (%)
Any TEAE leading to BOS dose interruption [3]: 5 (71) n (%)
Any TEAE leading to BOS dose reduction [3]: 2 (29) n (%)
Any TEAE leading to study discontinuation [3]: 1 (14) n (%)
Any TEAE related to BOS leading to BOS discontinuation [3]: 1 (14) n (%)
Any TEAE related to BOS leading to study discontinuation [3]: 1 (14) n (%)
Any TEAE resulting in death [3]: 0 n (%)
Any TEAE, grade ≥3 [3]: 6 (86) n (%)
Serious TEAEs related to BOS [3]: 0 n (%)
Serious TEAEs, any [3]: 2 (29) n (%)
TEAE related to BOS, CTCAE grade ≥3: Anemia [3]: 0 n (%)
TEAE related to BOS, CTCAE grade ≥3: Asthenia [3]: 0 n (%)
TEAE related to BOS, CTCAE grade ≥3: Blood creatinine phosphokinase increased [3]: 2 (29) n (%)
TEAE related to BOS, CTCAE grade ≥3: Diarrhea [3]: 0 n (%)
TEAE related to BOS, CTCAE grade ≥3: Hypophosphatemia [3]: 2 (29) n (%)
TEAE related to BOS, CTCAE grade ≥3: Lymphopenia [3]: 0 n (%)
TEAE related to BOS, CTCAE grade ≥3: Muscular weakness [3]: 0 n (%)
TEAE related to BOS, CTCAE grade ≥3: Myositis [3]: 0 n (%)
TEAE related to BOS, CTCAE grade ≥3: Neutropenia [3]: 0 n (%)
TEAE related to BOS, CTCAE grade ≥3: Neutrophil count decreased [3]: 1 (14) n (%)
TEAE related to BOS, any [3]: 7 (100) n (%)
TEAE related to BOS, grade ≥3 [3]: 6 (86) n (%)
patients who discontinued study treatment due to AEs (part B, % of 54 screened): 7 (13%) n (%)
BOS172738-related TEAEs (parts A and B, final cut-off): 85%
BOS172738-related TEAEs, grade ≥3 (parts A and B, final cut-off): 54%
BOS172738-related grade ≥3 anemia (parts A and B, final cut-off): 9%
BOS172738-related grade ≥3 blood creatine phosphokinase increased (parts A and B, final cut-off): 25%
BOS172738-related grade ≥3 neutrophil count decreased (parts A and B, final cut-off): 10%
patients with at least one TEAE (parts A and B, final data cut-off): 100%
elevated blood creatine phosphokinase leading to dose interruption (pooled data): 28%
elevated blood creatine phosphokinase leading to dose reduction (pooled data): 17%
elevated blood creatine phosphokinase leading to treatment discontinuation (pooled data): 2%
